This is a sample that favours compounds with a hit; in the whole collection about 1.8% have one here.
Tb MetRS inh – blocks T. brucei methionyl-tRNA synthetase activity; AID 624268; inhibition, % at 11.9 µM; 360,000 compounds, 0.4% hits; purified T. brucei MetRS, ATP depletion, Kinase-Glo luminescence;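 active = inhibition above a per-plate cutoff of the control wells' mean inhibition plus 3 SD, cut at about 5.5% in these data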;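 note: 0% = DMSO wells median and 100% = median of wells with control inhibitor compound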
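Material: parasite MetRS enzyme / Replication: singlicate, one well per compound / Signal: luminescence of leftover ATP / Schedule: 2 h aminoacylation at 25 °C after 15 min preincubation / Medium: HEPES-MgCl2-KCl buffer plus DTT, spermine, BSA, pyrophosphatase / Doses: 11.9 µM single point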
PG9 binder – small molecules binding HIV-1 gp120 antibody PG9; TR-FRET gp120-PG9 antibody binding; inhibition, % at 6.7 µM; 360,000 compounds, 0.43% hits; in the data active = inhibition above about 8.5%
Rin1 Abl inh – blocks binding of human Rin1 to Abl. P00519+Q13671. TR-FRET Rin1/Abl binding, biochemical. inhibition, % at 7.35 µM. 360,000 compounds, 0.4% hits. AID 588664; in the data active = inhibition above about 5%, passing the limit was not always enough
Rev-erbA mod – modulates human Rev-erb alpha binding to DNA; AID 1259318; Rev-erbα–FITC-DNA binding, fluorescence polarization, 90 min; P20393; 370,000 compounds, 0.79% hits; activity, % at 10 µM;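 active = activity above about 14%, limit read from the data; passing the limit was not always enough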;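 note: 0% = DMSO wells with 35 nM protein and 100% = DMSO wells with 750 nM protein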
Target sequence (P20393 whole entry, looked up): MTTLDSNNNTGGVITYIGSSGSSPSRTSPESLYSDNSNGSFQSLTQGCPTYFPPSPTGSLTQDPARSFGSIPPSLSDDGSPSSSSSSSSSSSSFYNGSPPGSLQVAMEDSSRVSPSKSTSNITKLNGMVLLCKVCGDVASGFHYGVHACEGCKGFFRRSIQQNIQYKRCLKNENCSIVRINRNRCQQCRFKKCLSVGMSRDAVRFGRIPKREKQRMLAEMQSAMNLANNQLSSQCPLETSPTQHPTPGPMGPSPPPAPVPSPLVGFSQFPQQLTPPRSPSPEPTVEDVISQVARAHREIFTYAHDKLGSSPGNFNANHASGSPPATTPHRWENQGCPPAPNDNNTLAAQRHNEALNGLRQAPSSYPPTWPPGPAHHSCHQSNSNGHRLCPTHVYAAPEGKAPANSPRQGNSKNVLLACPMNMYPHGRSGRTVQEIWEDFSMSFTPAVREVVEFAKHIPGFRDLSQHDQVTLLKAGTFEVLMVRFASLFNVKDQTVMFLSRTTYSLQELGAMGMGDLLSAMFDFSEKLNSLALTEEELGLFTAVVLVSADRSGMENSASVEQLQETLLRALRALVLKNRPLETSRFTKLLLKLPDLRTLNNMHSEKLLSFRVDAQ
The depositor's hits bear a star; / = no result shown.

SMILES	Tb MetRS inh	PG9 binder	Rin1 Abl inh	Rev-erbA mod
COc1ccc2oc(=O)c(-c3nc(C)cs3)cc2c1	0	13*	-18	2
O=C(Cc1ccccc1)NC(=S)Nc1ccc2oc(-c3ccccc3F)nc2c1	0	-1	2	10
Cc1c(Cl)cccc1NC(=O)CNC(=O)c1cn(-c2ccccc2)nc1-c1cccnc1	31*	0	2	-7
CCN1C(=O)CC(c2ccccc2)N(C2CCCC2)c2nc(Nc3ccc(C(=O)NC4CCN(C)CC4)cc3OC)ncc21 (configuration not stated)	0	/	10*	/
c1ccc2c(c1)[nH]c1c(NCC3CCCO3)ncnc12 (configuration not stated)	54*	0	2	-3
CCCCCCCCN1C(=O)[C@@H](CC(=O)NCCCCc2ccccc2)C[C@@]2(C(=O)OC)C1=C[C@H](C(C)(C)C)O[C@@H]2C	/	0	/	0
Cc1[nH]c2ccccc2c(=O)c1CN1CCCCCC1	0	0	-3	3
CS(=O)(=O)c1ccc(C(=O)Nc2ccc(N3CCCCC3)cc2)c(Cl)c1	-1	-3	3	8
CCOC(=O)c1sc(NC(=O)c2ccc(S(=O)(=O)N3CCCCC3)cc2)nc1-c1ccccc1	-1	1	1	16
O=C(CSc1nc2ncc(Br)cc2[nH]1)Nc1ccc2c(c1)OCO2	67*	1	2	-4
CC(=O)Nc1ccc(S(=O)(=O)N2CCN(c3nc(NC4CCCC4)c4ccccc4n3)CC2)cc1	0	0	11*	6
CCCCNS(=O)(=O)c1ccc2nc(SCC(=O)c3ccccc3OC)[nH]c2c1	13*	-3	0	2
Cc1ccccc1C(=O)Nc1cc(NC(=O)c2ccccc2C)cc(C(=O)O)c1	0	-2	-2	-7
COC(=O)C1C(O)=C(C=Nc2ccc3ccccc3c2)C(=O)CC1(C)C (configuration not stated)	0	0	-2	-1
COC(=O)c1ccc(Nc2cc(C)nc(-c3ccccc3O)n2)cc1	0	45*	0	25
O=C(COC(=O)c1ccc(F)cc1F)c1ccc[nH]1	0	0	-2	1
O=S(=O)(/N=C/c1c(O)ccc2ccccc12)c1ccccc1	0	1	3	-1
Cc1ccc(CNc2cc(-c3nn4c(C)nnc4s3)ccc2C)s1	0	2	-1	18
C=CCOc1cccc(C2C(C(=O)c3ccc(C)o3)=C(O)C(=O)N2Cc2ccncc2)c1 (configuration not stated)	-1	11*	-5	-3
COc1ccc(OC)c(NC2c3ccccc3C(=O)N2c2cccnc2)c1 (configuration not stated)	0	8.9*	1	0
Cc1nnc(N2CCCC(C(=O)NCc3ccc(OC(C)C)cc3)C2)c2nn(-c3ccccc3)c(C)c12 (configuration not stated)	-1	-2	32*	3
Cc1ccc(NC(=O)CSc2nnc(-c3cnccn3)n2-c2ccccc2)cc1	-1	16*	1	19
CC(C)CNC(=O)OCc1cn(Cc2cccc(C(F)(F)F)c2)nn1	/	/	/	-1
COC(=O)[C@]12C[C@H](CC(=O)NCCC(C)C)C(=O)N(Cc3ccco3)C1=C[C@H](C(C)(C)C)O[C@@H]2C	/	/	/	-1
CCOc1ccccc1C1C(C#N)=C(N)Oc2cc(N)ccc21 (configuration not stated)	1	-2	-1	-3
SMILES	Tb MetRS inh	PG9 binder	Rin1 Abl inh	Rev-erbA mod
O=C(CCCCCn1c(=S)[nH]c2cc3c(cc2c1=O)OCO3)N1CCN(C(=O)c2ccco2)CC1	0	12*	3	-1
O=S(=O)(O)c1cccc2c(N=Nc3ccc(O)c4ncccc34)cccc12	0	/	15*	/
O=C1Cc2ccccc2C(=O)N1	22*	-3	/	-10
CCCCCCCCC[n+]1cccc2c3ccccc3ccc21	5.7*	/	-4	/
Cc1ccc2nc(SCC(=O)Nc3cccc([N+](=O)[O-])c3)[nH]c2c1	72*	1	0	1
CO[C@H]1/C=C/O[C@@]2(C)Oc3c(C)c(O)c4c(O)c(c(C=NN5CCN(C)CC5)c(O)c4c3C2=O)NC(=O)/C(C)=C\C=C\C(C)[C@H](O)[C@@H](C)[C@@H](O)[C@@H](C)[C@@H](OC(C)=O)[C@@H]1C (some centres not stated)	/	/	/	-2
Cc1ccc2nc(SCc3ccc([N+](=O)[O-])cc3)[nH]c2c1	19*	0	2	-1
C#CCOCCOCCOCCNc1nc(N2CCN(C(=O)CCCCCCCCCCNC(=O)[C@@H](CCSC)n3cc(CCO)nn3)CC2)nc(N2CCN(C(=O)CCCCCCCCCCNC(=O)[C@H](CCCN=C(N)N)n3cc(C[C@@H](C)CC)nn3)CC2)n1	0	/	27*	/
Cc1cccc(NC(=O)CSc2nc3c([nH]c4ccccc43)c(=O)n2C)c1	0	-1	-4	-12
Cc1cccc(N2CCN(CC(=O)N(C3CCCC3)C3CCS(=O)(=O)C3)CC2)c1C (configuration not stated)	0	0	1	0
O=C(COc1ccccc1)Nc1nc2ccccc2[nH]1	1	1	0	3
CCn1c(=NC(=O)c2cccc(N3C(=O)CCC3=O)c2)sc2c(C)ccc(OC)c21	-1	1	-4	6
N#Cc1cc(N)c(Nc2ccccc2)cc1C#N	8.2*	-2	-2	1
CCCCCCCCN1CCS(=O)(=O)N(Cc2ccc(F)cc2)C(C(=O)OC)C1 (configuration not stated)	/	/	/	3
CC1NC(=O)NC1CCCCCC(=O)NCCc1ccccc1 (configuration not stated)	-1	-3	83*	-7
O=C(CSc1n[nH]c(-c2ccccc2)n1)NC1CCCCC1	0	0	1	-1
C=CC[C@H](CC(=O)NCCO)C(=O)NCCOC(=O)[C@@H](CC=C)CC(=O)OC(C)(C)C	0	-1	3	3
O=c1cc(-c2ccc(O)c(O)c2)oc2cc(O[C@@H]3O[C@H](CO)[C@@H](O)[C@H](O)[C@H]3O)cc(O)c12	0	/	24*	/
COc1ccc(OC)c(-c2c3cc(O)c(=O)cc-3oc3cc(O)c(O)cc23)c1	3	/	55*	/
COc1cc(CCC(=O)OCC(=O)NCc2ccccc2)cc(OC)c1OC	0	1	1	/
COc1cc2nc(N3CCNCC3)nc(N)c2cc1OC	-2	-4	8.2*	-2
O=c1[nH]cnc2c1C(c1ccc(Cl)cc1)c1c(nc[nH]c1=O)O2	-1	/	7.7*	/

Bioassay records deposited in PubChem BioAssay by several laboratories.
